Source: ChEMBL document CHEMBL4359883, “4(1H)-quinolone derivatives overcome acquired resistance to anti-microtubule agents by targeting the colchicine site of β-tubulin” (Eur J Med Chem, 2019)
Each block holds one compound with its values, some of them ahead of it. The source made the active and inactive calls. No cut-off for these calls is given here.

Legend:
Tubulin (Homo sapiens) [1] = molecular target: T1, Tubulin (Homo sapiens) (UniProt P68371+Q9H4B7+P0DPH7+P68366+Q13509+Q71U36+P04350+Q3ZCM7+P07437+P68363+Q9BQE3+Q6PEY2+Q13885+Q9BVA1+Q9BUF5); assay: Inhibition of microtubule polymerization in human KBtax cells at 30 nM after 6 hrs by DAPI staining based scanning confocal microscopic analysis; assay type: cell-based
How it was run: (§1)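 Cells exposed for 6 h, fixed in 3.7% paraformaldehyde, permeabilized with 0.1% Triton X-100. Stained with anti-α-tubulin (1:1000) overnight at 4 °C, FITC secondary 1 h at 37 °C, nuclei counterstained with DAPI. Imaged by confocal laser scanning microscopy.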

Tubulin (Homo sapiens) [2] = molecular target: T1, Tubulin (Homo sapiens); assay: Inhibition of microtubule polymerization in human NCI-H1975 cells at 25 nM after 6 hr followed by DAPI staining based confocal microscopic analysis; assay type: cell-based; how it was run: as §1
[3] = Antitumour activity against human KBtax cells xenografted in Balb/c mouse assessed as reduction in tumour size at 8 mg/kg, ip administered 3 times per week and measured after 21 days (reference value: 1109 +/- 128.3 mm3); assay type: functional
Homo sapiens = organism: Homo sapiens; assay: Induction of mitotic arrest in human KBtax cells assessed as increase in p-HH3 expression at 30 to 60 nM after 24 hrs by immunoblotting analysis; assay type: functional, cell-based
NCI-H1975 [4] = assay: Induction of apoptosis in human NCI-H1975 cells assessed as increase in cyclin B1 expression at 25 to 50 nM after 24 hrs by immunoblotting analysis; assay type: functional, cell-based
[5] = Toxicity in Balb/c mouse xenografted with human NCI-H1975 cells assessed as effect on body mass at 4 to 8 mg/kg, ip administered 3 times per week for 21 days; assay type: organism-based; settings: in vivo, 504 h
How it was run: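 H1975 tumors grown in right flank of 6-week-old BALB/c nude mice; after establishment, 4 or 8 mg/kg compound dissolved in DMSO, or DMSO alone, given intraperitoneally three times a week. Body mass taken before each dose.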

[6] = Toxicity in Balb/c mouse xenografted with human MDA-MB-231 cells assessed as effect on body mass at 4 to 8 mg/kg, ip administered 3 times per week for 35 days; assay type: organism-based; settings: in vivo, 840 h
How it was run: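 MDA-MB-231 tumors established in right flank of 6-week-old BALB/c nude mice; once established, 4 or 8 mg/kg compound in DMSO, or DMSO vehicle, injected intraperitoneally three times weekly. Body mass measured before each injection.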

MDA-MB-231 = assay: Antitumour activity against human MDA-MB-231 cells xenografted in Balb/c mouse assessed as […] at 8 mg/kg, ip administered three times per week and measured on day 35 (reference value: 218 +/- 20.9 mm3); assay type: functional
How it was run: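 MDA-MB-231 tumours established in the right flank of 6-week-old BALB/c nude mice. Compound dissolved in DMSO was given ip three times weekly, with a DMSO vehicle group. Tumour volume calculated as 0.5W²L, measured before each dose and compared on day 35.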

[7] = Toxicity in Balb/c mouse xenografted with human KBtax cells assessed as effect on body mass at 8 mg/kg, ip administered 3 times per week and measured after 21 days; assay type: organism-based; settings: in vivo, 504 h
How it was run: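 KBtax cells (1×10^7) injected subcutaneously into right flank of 6-week-old BALB/c nude mice; after tumor establishment, compounds dissolved in DMSO given intraperitoneally three times a week for 21 days alongside DMSO vehicle group (n = 5 per group). Body mass recorded before each dose.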

CL1-0 [8] = assay: Antiproliferative activity against human CL1-0 cells assessed as reduction in cell viability after 72 hrs by MTS assay; assay type: functional, cell-based; settings: CL1-0, 72 h
How it was run: (§2)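 Cells plated at 2000/well, cultured overnight, then exposed to a range of compound concentrations for 72 h. MTS reagent added for 1–4 h at 37 °C and absorbance read at 490 nm. Cultured in RPMI 1640 or DMEM with 10% heat-inactivated FBS under 5% CO2. Data are the mean of three determinations.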

CL1-0 [9] = assay: Induction of mitotic arrest in human CL1-0 cells assessed as increase in phospho-histone H3 expression at 20 to 40 nM after 24 hrs by immunoblotting analysis; assay type: functional, cell-based
NCI-H1975 [10] = assay: Induction of apoptosis in human NCI-H1975 cells assessed as increase in cytochrome c level in cytosol at 40 to 80 nM after 24 hrs by immunoblotting analysis; assay type: functional, cell-based
[11] = molecular target: T2, Tubulin alpha (Homo sapiens) (UniProt P0DPH7+P68366+Q71U36+P68363+Q9BQE3+Q6PEY2+A6NHL2+Q9NY65); assay: Induction of microtubule depolymerization in human NCI-H1975 cells assessed as increase in alpha tubulin soluble form by immunoblot analysis; assay type: cell-based
How it was run: (§3)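 Lysate spun at 16,000 rpm for 15 min at room temperature. Soluble (monomer) and particulate (polymer) fractions immunoblotted for α-tubulin.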

OVCAR-3 = assay: Antiproliferative activity against human OVCAR3 cells assessed as reduction in cell viability after 72 hrs by MTS assay; assay type: functional, cell-based; settings: OVCAR-3, 72 h; how it was run: as §2
Tubulin (Homo sapiens) [12] = molecular target: T1, Tubulin (Homo sapiens); assay: Binding affinity to tubulin (unknown origin) assessed as reduction in colchicine fluorescence after 1 hr in presence of colchicine by fluorescence based assay; assay type: protein-complex assay
How it was run: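 Tubulin (3 µM) mixed with colchicine (3 µM) and incubated with varying compound concentrations in PEM buffer, pH 6.9, for 1 h at 37 °C. Fluorescence read at ex 365/em 435 nm; mean ± SD.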

CL1-0 [13] = assay: Induction of apoptosis in human CL1-0 cells assessed as caspase 8 activation at 20 to 40 nM after 24 hrs by immunoblotting analysis; assay type: functional, cell-based
NCI-H1975 [14] = assay: Antitumour activity against human NCI-H1975 cells xenografted in Balb/c mouse assessed as reduction in tumour size at 8 mg/kg, ip administered 3 times per week and measured on day 25 (reference value: 1749 +/- 234.5 mm3); assay type: functional
[15] = Antiproliferative activity against human OECM1 cells assessed as reduction in cell viability after 72 hrs by MTS assay; assay type: functional, cell-based; settings: OECM1, 72 h; how it was run: as §2
NCI-H1975 [16] = assay: Induction of apoptosis in human NCI-H1975 cells assessed as bax protein expression after 24 hrs by immunoblotting analysis; assay type: functional, cell-based
[17] = Antiproliferative activity against human 82T cells assessed as reduction in cell viability after 72 hrs by MTS assay; assay type: functional, cell-based; how it was run: as §2
DU-145 = assay: Antiproliferative activity against human DU145 cells assessed as reduction in cell viability after 72 hrs by MTS assay; assay type: functional, cell-based; settings: DU-145, 72 h; how it was run: as §2
CL1-0 [18] = assay: Induction of apoptosis in human CL1-0 cells assessed as increase in cytochrome c level in cytosol at 20 to 40 nM after 24 hrs by immunoblotting analysis; assay type: functional, cell-based
HCT-116 = assay: Antiproliferative activity against human HCT116 cells assessed as reduction in cell viability after 72 hrs by MTS assay; assay type: functional, cell-based; settings: HCT-116, 72 h; how it was run: as §2
PC-9 = assay: Antiproliferative activity against human PC9 cells assessed as reduction in cell viability after 72 hrs by MTS assay; assay type: functional, cell-based; settings: PC-9, 72 h; how it was run: as §2
[19] = molecular target: T2, Tubulin alpha (Homo sapiens); assay: Induction of microtubule depolymerization in human CL1-0 cells assessed as increase in alpha tubulin soluble form by immunoblot analysis; assay type: cell-based; how it was run: as §3
NCI-H1975 [20] = assay: Induction of cell cycle arrest in human NCI-H1975 cells assessed as accumulation at mitotic phase after 24 hrs by high content imaging analysis; assay type: functional, cell-based
How it was run: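 Cells exposed for 24 h, stained for phospho-histone H3 (S10), and imaged by high-content imaging. Mitotic index taken as the fraction of p-HH3-positive cells. Mean ± SD.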

inhibition (Tubulin (Homo sapiens) [1]): Active
inhibition (Tubulin (Homo sapiens) [2]): Active
SMILES: CCOC(=O)c1ccc2[nH]c(-c3cccc(F)c3)cc(=O)c2c1
Activity [3]: 528.4 mm3
Activity (Homo sapiens): Active
Activity (NCI-H1975 [4]): Active
Activity [5]: Non-Toxic
Activity [6]: Non-Toxic
Activity (MDA-MB-231): 73.6 mm3
Activity [7]: Non-Toxic

Activity [11]: Active
IC50 (OVCAR-3): 28 nM
Activity (Tubulin (Homo sapiens) [12]): Dose-dependent effect
IC50 (DU-145): 47 nM
IC50 (HCT-116): 50 nM
IC50 (PC-9): 17 nM
Activity [19]: Active
SMILES: CCOC(=O)c1ccc2nc(-c3ccccc3)cc(O)c2c1
IC50 (CL1-0 [8]): 16 nM
Activity (CL1-0 [9]): Active
Activity (NCI-H1975 [10]): Active
Activity (CL1-0 [13]): inactive
Activity (NCI-H1975 [14]): 587.2 mm3
IC50 [15]: 52 nM
Activity (NCI-H1975 [16]): Dose-dependent effect
IC50 [17]: 35 nM
Activity (CL1-0 [18]): Active
Activity (NCI-H1975 [20]): Dose-dependent effect
